Most compounds without a hit are left out; they make up all but 3% or so of the library.
HTR1E agonist = agonists of human 5-HT1E serotonin receptor | activation, % at 6 µM | P28566 | AID 574 | 0.69% of 65,000 active | CHO 5-HT1E Ga15 NFAT-bla reporter, FRET; 0% DMSO wells, 100% control agonist wells;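 active means activation above a set limit, the screen-wide mean activation plus 3 SD, cut at about 8.5% in these data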;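 further: 100% = positive control agonist at 1 µM giving full maximal response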
S1P3 agonist = activates the human S1P3 receptor | Q99500 | S1P3 NFAT-BLA reporter cells, agonism, FRET ratio; relative to 1 µM S1P, basal subtracted | activation, % at 4.5 µM | 0.1% of 60,000 active;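 active means activation above the screen-wide mean plus 3 SD, cut at about 4.5% in these data, passing the limit was not always enough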
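Assay system: stable CHO line with human S1P3, Gα16, NFAT-BLA reporter; Detection: FRET β-lactamase substrate fluorescence, excitation 405 nm, 460/535 nm emission ratio, background-subtracted; Read-out: percent activation versus median 1 µM S1P response, basal-subtracted, per plate; Incubation: cells plated overnight, compound 4 h 37 °C, substrate 2 h RT.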
5HT1a antag = antagonists of human 5-HT1a serotonin receptor. 0.68% of 62,000 active. P08908. CHO 5-HT1a Ga15 NFAT-bla reporter, antagonist mode. inhibition, % at 10 µM. AID 612;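 active means inhibition above the mean of all tested compounds plus 3 SD, cut at about 43% in these data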;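 further: receptor stimulated by 5-CT agonist at 100 nM near EC80; beta-lactamase reporter measured by ratiometric fluorescence of a cleavable substrate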
Target sequence (P08908 whole entry, looked up): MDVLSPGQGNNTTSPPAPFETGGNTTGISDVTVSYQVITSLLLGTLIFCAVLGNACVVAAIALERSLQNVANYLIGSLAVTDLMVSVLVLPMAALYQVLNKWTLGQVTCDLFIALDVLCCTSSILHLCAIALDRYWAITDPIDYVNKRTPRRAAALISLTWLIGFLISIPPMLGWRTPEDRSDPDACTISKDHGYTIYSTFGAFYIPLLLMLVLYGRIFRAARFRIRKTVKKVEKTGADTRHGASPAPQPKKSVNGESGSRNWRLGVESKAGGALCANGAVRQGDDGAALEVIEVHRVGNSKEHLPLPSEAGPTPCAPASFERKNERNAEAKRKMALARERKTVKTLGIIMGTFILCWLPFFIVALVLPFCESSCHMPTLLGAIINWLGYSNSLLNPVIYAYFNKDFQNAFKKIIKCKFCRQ
5HT1a ag = activates the human 5-HT1a serotonin receptor. CHO 5-HT1a Ga15 NFAT-bla reporter, FRET ratio; 0% basal, 100% maximal reference agonist. P08908. 0.56% of 65,000 active. activation, % at 10 µM;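 active means activation above the screen-wide mean activation plus 3 SD, cut at about 19% in these data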;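 further: 0% = DMSO wells and 100% = 5-CT at EC100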
5HT1E antag = antagonists of human 5-HT1E serotonin receptor | P28566 | CHO 5-HT1E Ga15 NFAT-bla reporter, FRET, antagonist | inhibition, % at 6 µM | 0.99% of 65,000 active | AID 571;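 active means inhibition above a set limit, the mean inhibition across every tested compound plus 3 SD, cut at about 29% in these data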;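 further: signal is the 460 over 535 nm emission ratio of beta-lactamase substrate; 0% = agonist plus DMSO wells and 100% = wells without agonist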
S1P1 ag pot = activates or potentiates agonism at human S1P1 receptor; activation, % at 9.5 µM; P21453; S1P1 CRE-bla cells, forskolin, beta-lactamase FRET, potentiator mode; S1P1 agonist co-added at EC20, 2 nM; 100% = saturating reference agonist, 0% = basal; AID 449; 0.57% of 56,000 active;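 active means activation above a cutoff set at the mean activation of all tested compounds plus 3 SD, cut at about 54% in these data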;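 further: forskolin at 4 µM as EC80 and the EC20 agonist is SEW2871; 100% = SEW2871 at its EC100 plus forskolin at EC80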
* hit, by the source's call; · = no result given.

SMILES	HTR1E agonist	S1P3 agonist	5HT1a antag	5HT1a ag	5HT1E antag	S1P1 ag pot
CCCC(=O)c1ccc(N2CCN(C(=O)c3ccccc3Br)CC2)c(F)c1	1	-2	-1	4	-5	98*
CC1(C)CC(=O)C(C=NCCCn2ccnc2)=C(O)C1	-1	0	-13	-2	7	-17
CCOc1ccc(N=CC2=C(O)CC(C)(C)CC2=O)cc1	0	-1	10	-3	7	23
Cc1nnc2ccc(Oc3ccc(-c4ccccc4)cc3)nn12	0	-1	1	0	8	68*
COc1ccc(CNC(=O)c2cc3c(C)nc4ccccc4c3o2)c(OC)c1	0	-2	17	2	16	94*
O=C(Nc1ccc(N2CCN(C(=O)c3ccco3)CC2)c(Cl)c1)c1c(F)c(F)c(F)c(F)c1F	1	-2	33	0	1	·
Nc1nc(SCC(=O)NCCCO)nc2sc3c(c12)CCC3	0	-1	9	0	-4	·
Cc1cc(NCCN2CCOCC2)n2nc(C)c(-c3ccc(Cl)cc3)c2n1	1	-1	-2	3	32*	-10
CCN(CC)c1ccc2cc(-c3nc4ccccc4n3C)c(=O)oc2c1	7	0	54*	16	82*	38
O=C1CC(C(=O)Nc2ccccc2)C2(CCCC2)O1 (stereo not given)	14*	·	1	-1	1	·
CCCc1nnc2n1N=C(c1ccc(OC)c(OC)c1)CS2	0	1	22	0	63*	-2
O=C(Nc1ccc(NC(=O)C2CC2)nc1)c1ccncc1	0	0	-21	2	-13	-9
O=C(O)CN1C(=O)Nc2ccc(Br)cc2C1c1ccccc1 (stereo not given)	-3	·	-3	-3	32*	·
CC(C)Nc1nc(C#N)nc(NC(C)C)n1	0	1	-1	1	31*	-37
Brc1ccc(CSc2nnc(-c3ccccn3)n2Cc2ccco2)cc1	-1	·	65*	-1	27	·
N#Cc1cc2c(=O)n3ccccc3nc2n(CCCN2CCOCC2)c1=O	5	4	-24	15	-34	-36
C/C(=C1/SC(N2CCCC2)=NC1=O)c1ccc(Br)cc1	-1	0	-8	0	-1	0
CCNc1nc(CC)nc2c1oc1ccccc12	-1	·	4	1	29*	·
CC(=O)Nc1ccc(Cl)cc1C(=O)O	0	-1	2	1	8	0
CC(C)c1cc(=O)oc2c3c4c(cc12)CCCN4CCC3	0	0	0	-5	15	-18
CCOc1nc(SCCOc2ccccc2)nc(N(C)C)n1	1	-1	·	1	15	-32
O=C(CSc1n[nH]c(-c2ccccc2)n1)c1ccccc1	0	-1	1	-3	1	-31
O=C1CCn2nc(-c3ccc(Cl)cc3)cc2N1	0	-1	6	-1	-13	-5
COc1ccc(-c2cnnn2-c2ccc(NC(=O)c3ccco3)cc2)cc1OC	0	·	7	1	47*	·
COC(=O)C1=CN(C)C=C(C(=O)OC)C1c1ccccc1Cl	6	4	-28	19*	1	·
SMILES	HTR1E agonist	S1P3 agonist	5HT1a antag	5HT1a ag	5HT1E antag	S1P1 ag pot
OCCN1CCN(c2nc(-c3ccccc3)c3cc(Cl)ccc3n2)CC1	7	4.6*	-20	18	6	-41
C=CCn1c(O)c(C2=c3ccccc3=NC2=O)sc1=Nc1ccc(O)cc1	0	-1	55*	-10	12	10
Cc1cc(C(=O)CSc2nnc(-c3ccccc3)n2C)c(C)n1C	1	-1	4	1	-6	3
Cn1c(Cc2ccccc2)nnc1SCC(=O)c1ccc(Br)s1	-1	-1	18	0	7	14
O=C(COC(=O)c1ccco1)Nc1cccc(Br)c1	0	·	6	0	7	·
CCCCOc1ccccc1C1C(C(=O)OC)=CN(CC)C=C1C(=O)OC	7	2	-10	40*	-7	-64

Source: PubChem (The Scripps Research Institute Molecular Screening Center)
